Reference: ChEMBL document CHEMBL3526127, “Absorption, elimination, and metabolism of CS-1036, a novel α-amylase inhibitor in rats and monkeys, and the relationship between gastrointestinal distribution and suppression of glucose absorption” (Drug Metab Dispos, 2013)
Values belong to the compound of their own block, whether it stands above or below them.

Tests used:
[1] = AUClast in F344 rat at 10 mg/kg, iv administered as single dose by LC-MS/MS method; format: ADME, organism-based; set-up: time 0 - last, dose 10 mg/kg, route intravenous; settings: plasma
Method in brief: (§1)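 Fasted male F344 rats (146–185 g) or male cynomolgus monkeys (3.48–4.29 kg), n = 4 per dose, given single iv or oral dose of 0.3, 1.0, 3.0 or 10.0 mg/kg; monkeys dosed with 2-week washouts. Blood sampled to 48 h; plasma stored frozen. LC-MS/MS with deuterated internal standard. Noncompartmental analysis: AUClast by trapezoidal rule; AUC0–inf = AUClast + Ctz/terminal rate constant; mean ± S.D.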

[2] = Half life in F344 rat at 0.3 mg/kg, iv administered as single dose by LC-MS/MS method; format: ADME, organism-based; set-up: dose 0.3 mg/kg, route intravenous; settings: in vivo
Method in brief: (§2)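 Fasted male F344 rats (146–185 g, n = 4 per dose) received single i.v. CS-1036. Plasma was sampled up to 48 h and analysed by LC-MS/MS. t1/2 came from noncompartmental regression of three or more log-transformed terminal-phase points. Mean ± S.D.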

[3] = Clearance in F344 rat at 10 mg/kg, iv administered as single dose by LC-MS/MS method; format: ADME, organism-based; set-up: dose 10 mg/kg, route intravenous; settings: in vivo
Method in brief: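 Fasted male F344 rats (146–185 g) and male cynomolgus monkeys (3.48–4.29 kg), n = 4 each, received a single iv dose; monkeys had 2-week washouts between doses. Blood was sampled up to 48 h and plasma stored at […]. Plasma parent was quantified by LC-MS/MS with a deuterated internal standard. CL = dose/AUC0–inf by noncompartmental analysis; mean ± S.D.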

[4] = Half life in F344 rat at 10 mg/kg, iv administered as single dose by LC-MS/MS method; format: ADME, organism-based; set-up: dose 10 mg/kg, route intravenous; settings: in vivo; method in brief: as §2
[5] = AUC (0 to infinity) in F344 rat at 1 mg/kg, po administered as single dose by LC-MS/MS method; format: ADME, organism-based; set-up: dose 1 mg/kg, route oral, time infinity; settings: plasma; method in brief: as §1
[6] = Cmax in cynomolgus monkey at 1 mg/kg, po administered as single dose by LC-MS/MS method; format: ADME, organism-based, Macaca fascicularis; set-up: dose 1 mg/kg, route oral; settings: in vivo
Method in brief: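 Fasted male F344 rats (146–185 g) and cynomolgus monkeys (3.48–4.29 kg), n = 4 each, received a single oral dose; monkeys had 2-week washouts. Plasma sampled up to 48 h, stored at […], assayed by LC-MS/MS with a deuterated internal standard. Cmax taken from observed data by noncompartmental analysis; mean ± S.D. (n = 3 or 4).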

[7] = Tmax in F344 rat at 0.3 mg/kg, po administered as single dose by LC-MS/MS method; format: ADME, organism-based; set-up: dose 0.3 mg/kg, route oral; settings: in vivo
Method in brief: (§3)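 Male F344 rats (146–185 g) and male cynomolgus monkeys (3.48–4.29 kg), n = 4 each, fasted overnight, received single iv or oral doses of 0.3, 1.0, 3.0 or 10.0 mg/kg. Monkeys had 2-week washouts between doses. Plasma was sampled to 48 h and assayed by LC-MS/MS with deuterated internal standard. Noncompartmental analysis: tmax observed; t1/2 by regression on ≥3 terminal log points; Vss = dose·AUMC/(AUC0–inf)²; Foral = oral/iv AUC0–inf at the same dose.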

[8] = Cmax in F344 rat at 3 mg/kg, po administered as single dose by LC-MS/MS method; format: ADME, organism-based; set-up: dose 3 mg/kg, route oral; settings: in vivo
[9] = Half life in F344 rat at 1 mg/kg, po administered as single dose by LC-MS/MS method; format: ADME, organism-based; set-up: dose 1 mg/kg, route oral; settings: in vivo
[10] = Oral bioavailability in cynomolgus monkey at 1 mg/kg administered as single dose by LC-MS/MS method; format: ADME, organism-based, Macaca fascicularis; settings: in vivo; method in brief: as §3
[11] = AUC (0 to infinity) in F344 rat at 0.3 mg/kg, po administered as single dose by LC-MS/MS method; format: ADME, organism-based; set-up: time infinity, dose 0.3 mg/kg, route oral; settings: plasma; method in brief: as §1
[12] = Half life in cynomolgus monkey at 10 mg/kg, po administered as single dose by LC-MS/MS method; format: ADME, organism-based, Macaca fascicularis; set-up: dose 10 mg/kg, route oral; settings: in vivo; method in brief: as §3
[13] = AUClast in cynomolgus monkey at 1 mg/kg, iv administered as single dose by LC-MS/MS method; format: ADME, organism-based, Macaca fascicularis; set-up: time 0 - last, dose 1 mg/kg, route intravenous; settings: plasma; method in brief: as §1
[14] = AUC (0 to infinity) in cynomolgus monkey at 1 mg/kg, po administered as single dose by LC-MS/MS method; format: ADME, organism-based, Macaca fascicularis; set-up: dose 1 mg/kg, route oral, time infinity; settings: plasma; method in brief: as §1
[15] = Drug excretion in cynomolgus monkey urine at 3 mg/kg, iv administered as single dose after 0 to 48 hrs by scintillation counting method; format: ADME, organism-based, Macaca fascicularis; set-up: dose 3 mg/kg, route intravenous; settings: in vivo
[16] = Drug excretion in cynomolgus monkey urine at 3 mg/kg, po administered as single dose after 0 to 48 hrs by scintillation counting method; format: ADME, organism-based, Macaca fascicularis; set-up: dose 3 mg/kg, route oral; settings: in vivo
[17] = Drug excretion in bile duct cannulated F344 rat bile at 1 mg/kg, iv administered as single dose after 0 to 48 hrs by scintillation counting method; format: ADME, organism-based; set-up: dose 1 mg/kg, route intravenous; settings: in vivo
Method in brief: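 Common bile duct was cannulated under diethyl ether in fasted F344 rats. After recovery, [14C]-labelled drug (1 mg/kg, 41.9 µCi/kg) was given iv via tail vein or by oral gavage (n = 4). Rats were held in Bollman cages and bile was collected at 4°C over 0–48 h intervals. Bile was counted by liquid scintillation; % of dose.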

[18] = Drug excretion in F344 rat urine at 1 mg/kg, po administered as single dose after 0 to 168 hrs by scintillation counting method; format: ADME, organism-based; set-up: dose 1 mg/kg, route oral; settings: in vivo
Method in brief: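 Fasted F344 rats (152–156 g iv via tail vein; 154–159 g oral; n = 4) received [14C]-labelled drug at 1 mg/kg (41.9 µCi/kg). Animals were kept in metabolic cages; urine and feces were collected to 168 h, and expired CO2 was trapped in 2-aminoethanol/2-methoxyethanol (1:1) to 48 h. Samples were counted by liquid scintillation (feces homogenized). Results are % of dose, mean ± S.D.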

[19] = Drug metabolism in human liver S9 fractions at 0.42 uCi/ml assessed as metabolite formation in presence of NADPH after 1 hr at 37 degC by LC-MS/MS method; format: ADME, subcellular, Liver S9 fraction; settings: s9, 1 h
[20] = Drug excretion in cynomolgus monkey feces at 3 mg/kg, iv administered as single dose after 0 to 336 hrs by scintillation counting method; format: ADME, organism-based, Macaca fascicularis; set-up: dose 3 mg/kg, route intravenous; settings: in vivo
Method in brief: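 Fasted cynomolgus monkeys (n = 4) received [14C]-labelled drug at 3 mg/kg, iv via saphenous vein (191 µCi/kg) or orally by stomach catheter (156.5 µCi/kg). Urine, feces and water cage-wash were collected to 336 h. Samples were counted by liquid scintillation; feces were homogenized in 4-fold water. Results are % of dose, mean ± S.D.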

[21] = Drug metabolism in anaerobic culture broth of monkey feces assessed as 1,4-dideoxy-1,4-imino-D-arabinitol formation at 63.5 uCi/ml after 24 hrs at 35 degC by LC-MS/MS method; settings: cynomolgus monkey
[22] = test system: Rattus norvegicus; assay: Total drug excretion in bile duct cannulated F344 rat at 1 mg/kg, po administered as single dose after 0 to 48 hrs by scintillation counting method; format: ADME, organism-based; set-up: dose 1 mg/kg, route oral; settings: in vivo
Method in brief: (§4)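 Under ether anesthesia, the common bile duct of fasted F344 rats was cannulated. After recovery, rats received 1 mg/kg (41.9 µCi/kg) of the 14C-labelled compound iv or by oral gavage (n = 4). They were kept in Bollman cages, and bile was collected at 0–6, 6–24, 24–30 and 30–48 h at 4°C. Radioactivity was measured by liquid scintillation counting as % of dose.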

[23] = test system: Rattus norvegicus; assay: Total drug excretion in bile duct cannulated F344 rat at 1 mg/kg, iv administered as single dose after 0 to 48 hrs by scintillation counting method; format: ADME, organism-based; set-up: dose 1 mg/kg, route intravenous; settings: in vivo; method in brief: as §4

AUC(0-t) [1]: 53000 ng·h/mL
half-life [2]: 14.6 h
clearance [3]: 3.16 mL/min/kg
half-life [4]: 21.5 h
AUC(0-inf) [5]: 115 ng·h/mL
Cmax [6]: 15.3 ng/mL
Tmax [7]: 0.5 h
Cmax [8]: 113 ng/mL
half-life [9]: 1.81 h
bioavailability [10]: 0.983%
AUC(0-inf) [11]: 45.6 ng·h/mL
half-life [12]: 12.6 h
AUC(0-t) [13]: 5870 ng·h/mL
AUC(0-inf) [14]: 57.9 ng·h/mL
Compound: C[C@H]1O[C@@H](O[C@H]2[C@H](O)[C@@H](O)[C@@H](O[C@H]3[C@H](O)CN[C@@H]3CO)O[C@@H]2CO)[C@H](O)[C@@H](O)[C@@H]1O

Drug excretion [15]: 80.13%
Drug excretion [16]: 4.54%
Drug excretion [17]: 0.37%
Drug excretion [18]: 15.32%
Drug metabolism [19]: metabolite_not_detected
Drug excretion [20]: 0.66%
Drug metabolism [21]: metabolite_detected
Drug excretion [22]: 0.59%
Drug excretion [23]: 0.37%
Compound: C[C@H]1O[C@@H](O[C@H]2[C@H](O)[C@@H](O)[C@@H](O[14C@H]3[14C@H](O)[14CH2]N[14C@@H]3[14CH2]O)O[C@@H]2CO)[C@H](O)[C@@H](O)[C@@H]1O
